Experimental data as given in ChEMBL document CHEMBL5653605, “Reduced VEGF production, angiogenesis, and vascular regrowth contribute to the antitumor properties of dual mTORC1/mTORC2 inhibitors” (Cancer Res, 2011).
Active and inactive are the calls of the source.

What was measured:
[1] = molecular target: Serine/threonine-protein kinase mTOR (Homo sapiens, UniProt P42345); assay: Inhibition of mTOR (unknown origin)
[2] = molecular target: Phosphatidylinositol 4,5-bisphosphate 3-kinase catalytic subunit gamma isoform (Homo sapiens, UniProt P48736); assay: Inhibition of PI3Kgamma (unknown origin) at 3 uM by Ambit Kinomescan assay relative to control
[3] = test system: Pancreatic islet cell carcinoma; assay: Antivascular activity against pancreatic islet cell carcinoma in RIP-Tag2 mouse assessed as reduction in CD31-positive tumor blood vessels at 75 mg/kg, po bid administered via gavage and measured after 7 days by immunohistochemical staining based fluorescence microscopic analysis relative to control; format: functional; set-up: scale not given: the % may be the effect or the level left; settings: time 7 day
Method in brief: (§1)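 For 7 days, RIP-Tag2 mice, 9–10 weeks old, received 75 mg/kg gavage BID, 200 mg/kg gavage QD, or 20 mg/kg ip QD. Perfusion-fixed tumors cut at 60–80 µm and stained for CD31 and type IV collagen basement membrane. Vessel area density from fluorescence images with threshold 30–50; sprouts and empty basement membrane sleeves examined by confocal microscopy. 3–8 mice/group; ANOVA, Fisher PLSD.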

[4] = molecular target: T1, DNA-dependent protein kinase catalytic subunit (Homo sapiens, UniProt P78527); assay: Inhibition of DNA-PK activity (unknown origin) presence of ATP
[5] = molecular target: Proto-oncogene tyrosine-protein kinase receptor Ret (Homo sapiens) (UniProt P07949); assay: Inhibition of RET (unknown origin) at 3 uM by Ambit Kinomescan assay relative to control
[6] = molecular target: Phosphatidylinositol 4,5-bisphosphate 3-kinase catalytic subunit delta isoform (Homo sapiens) (UniProt O00329); assay: Inhibition of PI3Kdelta (unknown origin) at 3 uM by Ambit Kinomescan assay relative to control
[7] = test system: Pancreatic islet cell carcinoma; assay: Antitumor activity against pancreatic islet cell carcinoma in RIP-Tag2 mouse assessed as reduction in VEGF production by measuring reduction in fluorescence in entire tumor at 75 mg/kg, po bid administered via gavage and measured after 4 days by immunohistochemical staining based confocal microscopic analysis relative to control; format: functional; set-up: scale not given: the % may be the effect or the level left; settings: time 4 day
Method in brief: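 Treatment began in RIP-Tag2 mice at 9–10 weeks: 75 mg/kg gavage BID for 1, 4 or 7 days, or 20 mg/kg ip QD for 7 days; vehicle Labrifil or water. Tissue fixed by vascular perfusion and 60–80 µm sections stained for VEGF with CD31. VEGF fluorescence intensity measured over whole tumor, tumor cells, or tumor vessels. 3–8 mice/group; ANOVA, Fisher PLSD.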

OVCAR-3 = assay: Inhibition of S6K phosphorylation at 235/236 residues in serum deprived/insulin stimulated human OVCAR-3 cells harboring PTEN and wild type PI3K at 0.001 to 10 uM preincubated for 2 hrs followed by insulin stimulation and measured immediately by Western blot analysis; format: cell-based; settings: dose 0.001-10 µM
[8] = molecular target: Eukaryotic translation initiation factor 4E-binding protein 1 (Homo sapiens) (UniProt Q13541); assay: Inhibition of 4E-BP1 phosphorylation at Ser 37/46 residues in serum deprived/insulin stimulated human OVCAR-3 cells harboring PTEN and wild type PI3K preincubated for 2 hrs followed by insulin stimulation and measured immediately by Western blot analysis; format: cell-based; settings: dose 0.001-10 µM
[9] = molecular target: T1, DNA-dependent protein kinase catalytic subunit; assay: Inhibition of DNA-PK (unknown origin) assessed as reduction in phosphorylated RPA32 level by cell based assay
[10] = molecular target: Proline-rich AKT1 substrate 1 (Homo sapiens) (UniProt Q96B36); assay: Inhibition of PRAS40 phosphorylation at Ser 246 residue in serum deprived/insulin stimulated human OVCAR-3 cells harboring PTEN and wild type PI3K preincubated for 2 hrs followed by insulin stimulation and measured immediately by Western blot analysis; format: cell-based; settings: dose 0.001-10 µM
[11] = molecular target: Epidermal growth factor receptor (Homo sapiens, UniProt P00533); assay: Inhibition of EGFR phosphorylation (unknown origin) by cell based assay
[12] = test system: Pancreatic islet cell carcinoma; assay: Antivascular activity in pancreatic islet cell carcinoma in RIP-Tag2 mouse assessed as reduction in intratumoral hemorrhage by measuring reduction in TER-119 immunoreactivity at 75 mg/kg, po bid pretreated with OSI-930 for 7 days at 200 mg/kg, po followed by compound administration and measured after 4 days by confocal microscopic analysis relative to control; format: functional; set-up: scale not given: the % may be the effect or the level left; settings: time 4 day
Method in brief: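 Regrowth design in 10-week-old RIP-Tag2 mice: OSI-930 200 mg/kg gavage QD for 7 days, then 4 days of vehicle, 75 mg/kg gavage BID, or 20 mg/kg ip QD; controls received vehicle for 11 days. Perfusion-fixed sections stained for CD31 for vessel density or for the erythrocyte marker TER-119, quantified by confocal microscopy. 3–8 mice/group; ANOVA, Fisher PLSD.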

Mus musculus = assay: In vivo inhibition of S6K phosphorylation in RIP-Tag2 mouse with pancreatic islet cell carcinoma 75 mg/kg, po bid administered via gavage and measured after 7 days by immunohistochemistry; format: functional, organism-based; settings: time 7.0 day
Method in brief: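 RIP-Tag2 mice aged 9–10 weeks dosed 75 mg/kg BID by gavage for 7 days, vehicle Labrifil or water; perfusion fixation, 60–80 µm tumor sections immunostained for phospho-4E-BP1, phospho-Akt or phospho-S6K with CD31; fluorescence/confocal imaging; 3–8 mice per group.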

[13] = molecular target: Phosphatidylinositol 4,5-bisphosphate 3-kinase catalytic subunit beta isoform (Homo sapiens, UniProt P42338); assay: Inhibition of PI3Kbeta (unknown origin) in presence of ATP by HTRF assay
Method in brief: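 PI3K activity by HTRF assay at […] ATP.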

[14] = test system: Pancreatic islet cell carcinoma; assay: Antivascular activity in pancreatic islet cell carcinoma in RIP-Tag2 mouse assessed as suppression of tumor regrowth by measuring reduction in vessel density at 75 mg/kg, po bid administered via gavage pretreated with OSI-930 for 7 days at 200 mg/kg, po followed by compound administration and measured after 1 day; format: functional, organism-based
[15] = test system: Pancreatic islet cell carcinoma; assay: Additive antitumor activity in pancreatic islet cell carcinoma in RIP-Tag2 mouse assessed as reduction in proliferation by measuring reduction in phospho-histone H3 level at 100 mg/kg, po bid administered via gavage for 4 days in presence of OSI-930 by immunohistochemistry analysis; format: functional, organism-based; settings: time 4.0 day
[16] = test system: Pancreatic islet cell carcinoma; assay: Antivascular activity against pancreatic islet cell carcinoma in RIP-Tag2 mouse assessed as reduction in vascular sprouts at 75 mg/kg, po bid administered via gavage and measured after 7 days by immunohistochemical staining based fluorescence microscopic analysis relative to control; format: functional; set-up: scale not given: the % may be the effect or the level left; settings: time 7 day; method in brief: as §1
[17] = test system: Pancreatic islet cell carcinoma; assay: Antitumor activity against pancreatic islet cell carcinoma in RIP-Tag2 mouse assessed as reduction in VEGF-B expression at 75 mg/kg, po bid administered via gavage and measured after 1 to 7 days by immunoprecipitation based densitometric analysis; format: functional, organism-based; settings: time 1-7 day
Method in brief: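 VEGF in tumor lysates from treated RIP-Tag2 mice (9–10 weeks old at start; 75 mg/kg gavage BID or 20 mg/kg ip QD) measured with mouse angiogenesis antibody arrays, read as pixel density. 3–8 mice/group, SEM; ANOVA with Fisher PLSD.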

[18] = Inhibition of MAPK (unknown origin) signaling axis assessed as reduction in phosphorylated ERK1/2 level by cell based assay; settings: Homo sapiens
[19] = molecular target: Dual specificity mitogen-activated protein kinase kinase 2 (Homo sapiens) (UniProt P36507); assay: Inhibition of MEK2 (unknown origin)
mTORC1 = mTORC1 (Homo sapiens, UniProt P42345); assay: Competitive inhibition of mTORC1 immunoprecipitated from human HeLa cells using His-tagged 4E-BP1 as substrate incubated for 30 mins in presence of ATP by chemiluminescence based ELISA
Method in brief: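 Native mTORC1 or mTORC2 complex immunoprecipitated from HeLa lysates; kinase reaction run at 1 mM ATP.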

[20] = test system: Pancreatic islet cell carcinoma; assay: Antivascular activity against pancreatic islet cell carcinoma in RIP-Tag2 mouse assessed as appearance of empty basement membrane sleeves at 75 mg/kg, po bid administered via gavage and measured after 7 days by immunohistochemical staining based fluorescence microscopic analysis; format: functional, organism-based; settings: time 7.0 day; method in brief: as §1

T1 sequence (P78527 whole entry): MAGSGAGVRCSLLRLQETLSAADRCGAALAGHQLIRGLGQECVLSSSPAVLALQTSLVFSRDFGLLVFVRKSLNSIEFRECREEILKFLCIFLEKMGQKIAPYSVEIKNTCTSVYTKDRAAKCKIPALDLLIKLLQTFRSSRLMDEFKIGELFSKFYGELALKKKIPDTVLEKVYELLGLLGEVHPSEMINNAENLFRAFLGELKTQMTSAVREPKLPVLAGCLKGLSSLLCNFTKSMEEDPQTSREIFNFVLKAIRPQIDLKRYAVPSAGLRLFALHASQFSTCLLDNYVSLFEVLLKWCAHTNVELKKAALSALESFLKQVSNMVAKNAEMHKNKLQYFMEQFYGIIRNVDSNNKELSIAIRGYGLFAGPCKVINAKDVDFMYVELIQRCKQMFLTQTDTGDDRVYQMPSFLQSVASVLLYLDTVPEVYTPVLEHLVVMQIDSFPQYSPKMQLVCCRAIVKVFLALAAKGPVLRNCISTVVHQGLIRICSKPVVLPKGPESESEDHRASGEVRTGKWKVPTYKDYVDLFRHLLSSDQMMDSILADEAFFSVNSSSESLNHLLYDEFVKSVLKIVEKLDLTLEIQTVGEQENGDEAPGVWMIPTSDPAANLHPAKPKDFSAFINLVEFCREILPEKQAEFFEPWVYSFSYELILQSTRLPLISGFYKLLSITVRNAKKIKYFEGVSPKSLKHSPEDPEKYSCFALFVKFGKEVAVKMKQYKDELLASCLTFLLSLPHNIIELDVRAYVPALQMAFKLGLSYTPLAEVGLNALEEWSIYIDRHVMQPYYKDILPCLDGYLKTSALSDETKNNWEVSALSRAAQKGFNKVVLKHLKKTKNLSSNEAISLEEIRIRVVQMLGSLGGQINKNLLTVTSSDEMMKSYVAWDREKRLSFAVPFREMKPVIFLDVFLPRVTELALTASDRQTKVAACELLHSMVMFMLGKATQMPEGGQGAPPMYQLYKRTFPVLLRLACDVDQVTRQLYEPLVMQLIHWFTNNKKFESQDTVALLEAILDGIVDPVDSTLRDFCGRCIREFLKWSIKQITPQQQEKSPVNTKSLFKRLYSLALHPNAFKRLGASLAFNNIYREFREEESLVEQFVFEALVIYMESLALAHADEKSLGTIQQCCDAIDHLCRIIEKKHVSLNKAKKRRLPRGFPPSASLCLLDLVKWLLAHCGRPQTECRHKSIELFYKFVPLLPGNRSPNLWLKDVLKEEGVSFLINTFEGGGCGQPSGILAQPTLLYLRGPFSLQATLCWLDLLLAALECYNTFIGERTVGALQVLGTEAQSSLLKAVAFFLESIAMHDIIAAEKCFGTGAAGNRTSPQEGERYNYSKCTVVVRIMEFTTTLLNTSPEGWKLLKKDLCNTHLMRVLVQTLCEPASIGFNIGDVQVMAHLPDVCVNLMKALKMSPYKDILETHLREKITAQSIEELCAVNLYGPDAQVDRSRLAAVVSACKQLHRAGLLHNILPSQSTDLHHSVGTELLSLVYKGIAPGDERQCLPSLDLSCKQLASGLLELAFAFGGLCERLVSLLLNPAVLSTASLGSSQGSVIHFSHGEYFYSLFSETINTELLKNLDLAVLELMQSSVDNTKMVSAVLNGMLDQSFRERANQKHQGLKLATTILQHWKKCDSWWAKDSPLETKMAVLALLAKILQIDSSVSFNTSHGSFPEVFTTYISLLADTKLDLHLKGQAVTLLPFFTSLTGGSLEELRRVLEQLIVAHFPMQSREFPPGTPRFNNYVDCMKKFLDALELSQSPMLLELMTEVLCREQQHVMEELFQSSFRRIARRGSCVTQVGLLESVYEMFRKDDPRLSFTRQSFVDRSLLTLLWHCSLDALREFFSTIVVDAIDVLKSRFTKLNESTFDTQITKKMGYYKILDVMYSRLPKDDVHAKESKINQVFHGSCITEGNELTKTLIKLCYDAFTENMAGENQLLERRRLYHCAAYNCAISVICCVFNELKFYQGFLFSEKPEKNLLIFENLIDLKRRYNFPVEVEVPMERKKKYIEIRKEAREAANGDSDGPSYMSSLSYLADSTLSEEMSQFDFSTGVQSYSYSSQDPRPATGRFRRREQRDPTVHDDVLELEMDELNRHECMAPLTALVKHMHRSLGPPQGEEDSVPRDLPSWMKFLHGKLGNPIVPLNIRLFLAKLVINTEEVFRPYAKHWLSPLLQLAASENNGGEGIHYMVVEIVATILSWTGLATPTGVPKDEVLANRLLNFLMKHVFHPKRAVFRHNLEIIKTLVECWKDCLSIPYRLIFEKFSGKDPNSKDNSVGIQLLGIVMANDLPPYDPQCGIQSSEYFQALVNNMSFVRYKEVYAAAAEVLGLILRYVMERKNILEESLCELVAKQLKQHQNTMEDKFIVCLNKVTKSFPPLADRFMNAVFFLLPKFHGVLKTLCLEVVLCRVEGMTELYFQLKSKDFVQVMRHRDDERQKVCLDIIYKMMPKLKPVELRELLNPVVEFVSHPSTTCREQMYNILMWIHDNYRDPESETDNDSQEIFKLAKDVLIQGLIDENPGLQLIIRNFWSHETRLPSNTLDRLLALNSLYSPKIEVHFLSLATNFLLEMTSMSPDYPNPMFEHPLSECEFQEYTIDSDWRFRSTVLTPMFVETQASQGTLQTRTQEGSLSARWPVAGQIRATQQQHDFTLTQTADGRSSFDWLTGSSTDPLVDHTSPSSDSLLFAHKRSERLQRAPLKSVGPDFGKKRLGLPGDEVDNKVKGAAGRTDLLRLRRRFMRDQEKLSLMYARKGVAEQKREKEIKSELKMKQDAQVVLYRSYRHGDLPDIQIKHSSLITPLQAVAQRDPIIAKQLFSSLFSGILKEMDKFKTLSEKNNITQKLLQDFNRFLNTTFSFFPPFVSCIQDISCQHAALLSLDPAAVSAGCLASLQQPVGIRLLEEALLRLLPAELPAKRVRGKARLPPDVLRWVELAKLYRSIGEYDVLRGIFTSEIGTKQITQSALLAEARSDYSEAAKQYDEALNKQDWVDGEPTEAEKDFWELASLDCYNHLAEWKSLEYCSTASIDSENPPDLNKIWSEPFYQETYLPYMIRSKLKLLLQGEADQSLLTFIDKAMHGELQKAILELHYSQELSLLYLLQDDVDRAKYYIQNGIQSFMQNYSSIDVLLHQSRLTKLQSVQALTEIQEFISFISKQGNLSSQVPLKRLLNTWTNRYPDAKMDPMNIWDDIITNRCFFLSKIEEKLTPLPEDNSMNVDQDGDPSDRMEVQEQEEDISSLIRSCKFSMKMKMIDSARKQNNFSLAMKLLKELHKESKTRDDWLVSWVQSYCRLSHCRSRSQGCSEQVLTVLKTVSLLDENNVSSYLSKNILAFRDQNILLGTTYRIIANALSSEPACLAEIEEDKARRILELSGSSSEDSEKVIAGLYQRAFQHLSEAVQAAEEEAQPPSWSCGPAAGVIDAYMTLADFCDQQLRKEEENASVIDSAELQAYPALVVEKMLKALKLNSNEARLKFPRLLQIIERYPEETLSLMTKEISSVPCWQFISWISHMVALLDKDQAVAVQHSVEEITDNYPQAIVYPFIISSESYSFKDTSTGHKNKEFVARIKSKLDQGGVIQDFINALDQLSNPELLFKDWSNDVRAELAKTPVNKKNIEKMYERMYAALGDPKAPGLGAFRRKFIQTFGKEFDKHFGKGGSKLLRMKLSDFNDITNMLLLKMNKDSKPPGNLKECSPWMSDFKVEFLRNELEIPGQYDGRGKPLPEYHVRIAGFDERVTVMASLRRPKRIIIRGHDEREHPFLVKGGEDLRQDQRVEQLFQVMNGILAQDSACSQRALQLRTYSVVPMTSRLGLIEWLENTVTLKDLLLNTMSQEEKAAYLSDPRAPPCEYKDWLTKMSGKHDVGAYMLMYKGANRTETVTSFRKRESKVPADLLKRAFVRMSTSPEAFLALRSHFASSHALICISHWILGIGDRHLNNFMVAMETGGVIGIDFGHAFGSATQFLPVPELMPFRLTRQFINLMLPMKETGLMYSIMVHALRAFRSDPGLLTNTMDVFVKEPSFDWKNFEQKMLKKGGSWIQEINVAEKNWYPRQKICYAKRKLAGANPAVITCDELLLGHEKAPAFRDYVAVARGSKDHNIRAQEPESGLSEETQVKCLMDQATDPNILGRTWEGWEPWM
Sequence of Eukaryotic translation initiation factor 4E-binding protein 1 (Homo sapiens) (Q13541 whole entry): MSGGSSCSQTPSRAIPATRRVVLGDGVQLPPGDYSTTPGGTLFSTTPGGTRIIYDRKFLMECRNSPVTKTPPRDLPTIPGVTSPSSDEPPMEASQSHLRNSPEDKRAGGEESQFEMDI
Sequence of Dual specificity mitogen-activated protein kinase kinase 2 (Homo sapiens) (P36507 whole entry): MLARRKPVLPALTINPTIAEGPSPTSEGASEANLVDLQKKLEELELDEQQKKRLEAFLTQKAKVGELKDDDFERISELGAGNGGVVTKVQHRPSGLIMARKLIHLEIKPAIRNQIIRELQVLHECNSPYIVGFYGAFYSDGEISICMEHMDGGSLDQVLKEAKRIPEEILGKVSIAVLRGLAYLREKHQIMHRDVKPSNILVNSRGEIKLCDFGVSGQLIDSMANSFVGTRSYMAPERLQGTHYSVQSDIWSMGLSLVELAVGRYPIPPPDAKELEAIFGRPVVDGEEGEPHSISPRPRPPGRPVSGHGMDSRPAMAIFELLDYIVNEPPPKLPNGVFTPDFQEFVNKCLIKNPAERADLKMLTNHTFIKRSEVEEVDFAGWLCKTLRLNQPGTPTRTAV

IC50 [1]: 0.011 µM
inhibition [2]: > 90%
IC50 [4]: 3.2 µM
inhibition [5]: > 90%
inhibition [6]: > 90%
inhibition [8]: Dose-Dependent Effect
IC50 [9]: > 40 µM
inhibition [10]: Dose-Dependent Effect
IC50 [11]: > 40 µM
IC50 [13]: 9.3 µM
IC50 [18]: > 40 µM
inhibition [19]: Active
IC50 (mTORC1): 0.029 µM
Structure (SMILES): Nc1nccn2c1c(-c1cc3cccc(Cl)c3[nH]1)nc2[C@H]1CC[C@H](C(=O)O)CC1
Activity [3]: 23%
Activity [7]: 48%
inhibition (OVCAR-3): Active
Activity [12]: 50%
inhibition (Mus musculus): Active
Activity [14]: inactive
Activity [15]: Active
Activity [16]: 54%
Activity [17]: inactive
Activity [20]: inactive
